Measurements: publication PMC6506245 (Science Advances, 2019)
Like-named read-outs stand apart in the source and are kept apart here. Bridge positions count the residues as written; N and C are the ends. Square brackets hold non-standard residues; d marks the D form. Peptide text beside a SMILES is read from it. * marks the point of attachment. Biotin = O=C1N[C@H]2[C@H](CS[C@H]2CCCCC(=O)*)N1; 2Nal = N[C@@H](Cc1ccc2ccccc2c1)C(=O)O; S5 = C=CCCC[C@](C)(N)C(=O)O

Key:
Colo320DM cells = experiment: Colo320DM cell viability assay; type: cell-based, human; conditions: read-out: IC50, growth of Colo320DM, 72 h
β-cat [1] = molecular target: T1, β-cat (Homo sapiens, UniProt P35222); experiment: ALPHA binding assay
T1 sequence (P35222 1-781): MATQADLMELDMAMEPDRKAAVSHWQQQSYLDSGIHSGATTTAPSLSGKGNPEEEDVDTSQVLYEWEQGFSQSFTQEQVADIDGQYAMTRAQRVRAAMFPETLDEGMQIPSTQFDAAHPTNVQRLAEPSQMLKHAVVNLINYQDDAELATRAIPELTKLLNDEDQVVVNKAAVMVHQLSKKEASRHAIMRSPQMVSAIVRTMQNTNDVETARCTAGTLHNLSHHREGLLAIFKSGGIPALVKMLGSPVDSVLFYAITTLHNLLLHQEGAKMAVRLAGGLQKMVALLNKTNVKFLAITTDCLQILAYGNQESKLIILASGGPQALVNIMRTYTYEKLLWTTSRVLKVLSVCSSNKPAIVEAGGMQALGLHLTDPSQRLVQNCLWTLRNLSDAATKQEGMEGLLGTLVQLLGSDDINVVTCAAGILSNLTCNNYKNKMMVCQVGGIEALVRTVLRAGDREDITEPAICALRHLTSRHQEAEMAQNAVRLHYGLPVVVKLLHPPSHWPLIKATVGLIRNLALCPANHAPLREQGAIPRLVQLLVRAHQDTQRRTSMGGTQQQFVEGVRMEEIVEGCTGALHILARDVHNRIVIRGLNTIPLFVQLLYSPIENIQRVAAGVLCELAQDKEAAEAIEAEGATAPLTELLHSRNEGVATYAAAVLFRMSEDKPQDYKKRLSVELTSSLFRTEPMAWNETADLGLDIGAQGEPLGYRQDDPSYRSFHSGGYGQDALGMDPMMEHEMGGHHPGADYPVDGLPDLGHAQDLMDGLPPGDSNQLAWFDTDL

β-cat [2] = molecular target: T1, β-cat; experiment: HTRF binding assay
[3] = molecular target: histidine-tagged β-catenin (β-cat) protein (UniProt P35222); experiment: AlphaScreen or HTRF
PK profiling in mice = type: in vivo, BALB/c mice
[4] = Dose-escalating toxicity study; type: in vivo, BALB/c mice
Method in brief: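 BALB/c mice received vehicle control or test compound at 10, 15 or 20 mg/kg by i.p. injection, once daily for 14 days. Serum chemistry and hematology were done after the 2-week treatment and compared with vehicle-treated animals.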

Plasma stability assay = type: in vitro ADME, BALB/c nude mice; conditions: BALB/c nude, mouse

O=C1[C@H](Cc2ccc(O)cc2)N2C(=O)CCN(C(=O)NCc3ccccc3)[C@H]2CN1Cc1cccc2ccccc12 [ICG-001]
IC50 (Colo320DM cells; CellTiter-Glo): 15 µM

CCCC[C@H](NC(=O)[C@H](CCCNC(=N)N)NC(=O)[C@H](CCC(N)=O)NC(=O)[C@@H](NC(=O)[C@]1(C)CCCC=CCCC[C@](C)(NC(=O)[C@H](CC(C)C)NC(=O)[C@H](CO)NC(=O)[C@H](CCCNC(=N)N)NC(=O)[C@H](CCC(=O)O)NC(=O)[C@H](CCCNC(=N)N)NC(=O)[C@H](Cc2c[nH]cn2)NC(=O)[C@H](CCC(=O)O)NC(=O)[C@H](CC(C)C)NC(=O)[C@H](CCC(N)=O)NC(=O)[C@H](CCC(=O)O)NC(=O)[C@H](CCC(N)=O)NC(=O)[C@H](CO)NC(=O)[C@H](CC(C)C)NC(C)=O)C(=O)N[C@@H]([C@@H](C)O)C(=O)N[C@@H](CC(C)C)C(=O)N[C@@H](CCCNC(=N)N)C(=O)N1)[C@@H](C)CC)C(=O)N[C@@H](CC(C)C)C(=O)N[C@@H](Cc1ccccc1)C(N)=O [SAH-BCL9B]
Kd (β-cat [1]): 0.142 µM
Kd (β-cat [2]): 0.192 µM

hsBCL9CT-24 (hydrocarbon-stapled BCL9-HD2 peptide)
Kd [3]: 0.00421 µM

CC[C@H](C)[C@@H]1NC(=O)[C@@](C)(NC(=O)[C@H](CCCNC(=N)N)NC(=O)[C@H](CC(C)C)NC(=O)[C@@H](NC(=O)[C@H](CCC(N)=O)NC(=O)[C@H](CC(C)C)NC(C)=O)[C@@H](C)O)CCCC=CCCC[C@@](C)(C(=O)N[C@@H](CC(C)C)C(=O)N[C@@H](Cc2ccc3ccccc3c2)C(N)=O)NC(=O)[C@H](CCCNC(=N)N)NC(=O)[C@H](CCC(N)=O)NC1=O [hsBCL9CT-24] (Ac-LQTLR[S5]IQR[S5]L[2Nal]-NH2; staple 6-10)
bioavailability (PK profiling in mice; BALB/c, mouse, plasma, sc, 10 mg/kg): 56%
Terminal t1/2 (PK profiling in mice; i.m. 5 mg/kg, BALB/c mice n = 2, table S2A): 10.6 h
Kd (β-cat [1]): 0.00473 µM
survival in toxicity study ([4]; 10, 15, or 20 mg/kg i.p., QD over 14 days): All animals survived the duration of study
serum chemistry and hematology versus vehicle control ([4]; after a 2-week treatment period, 20 mg/kg QD (fig. S4I)): no difference
toxicity in brain, lung, kidney, liver, heart, and spleen tissues by histology ([4]; i.p. QD over 14 days (fig. S4C: 10 mg/kg)): minimal toxicity
half-life at 2 µM (Plasma stability assay): 5.13 h
IC50 (Colo320DM cells; CellTiter-Glo): 1.45 µM

Cc1cc(-c2ncc(CC(=O)Nc3ccc(-c4cnccn4)cn3)cc2C)ccn1 [LGK-974]
IC50 (Colo320DM cells; Homo sapiens, COLO 320DM): 18.5 µM

CC[C@H](C)[C@H](NC(=O)[C@H](CC(=O)O)NC(=O)[C@H](CCCNC(=N)N)NC(=O)[C@H](CC(C)C)NC(=O)[C@@H](NC(=O)[C@H](CCC(N)=O)NC(=O)[C@H](CC(C)C)NC(=O)[C@H](CO)NC(=O)[C@H](CCCNC(=N)N)NC(=O)[C@H](CCC(=O)O)NC(=O)[C@H](CCCNC(=N)N)NC(=O)[C@H](Cc1c[nH]cn1)NC(=O)[C@H](CCC(=O)O)NC(=O)[C@H](CC(C)C)NC(=O)[C@H](CCC(N)=O)NC(=O)[C@H](CCC(=O)O)NC(=O)[C@H](CCC(N)=O)NC(=O)[C@H](CO)NC(=O)[C@H](CC(C)C)NC(=O)CCCC[C@@H]1SC[C@@H]2NC(=O)N[C@@H]21)[C@@H](C)O)C(=O)N[C@@H](CCC(N)=O)C(=O)N[C@@H](CCCNC(=N)N)C(=O)N[C@@H](CCSC)C(=O)N[C@@H](CC(C)C)C(=O)N[C@@H](Cc1ccccc1)C(=O)O [BCL9-HD2A] (Biotin-LSQEQLEHRERSLQTLRDIQRMLF-OH)
Kd (β-cat [1]): 0.0143 µM
Kd (β-cat [2]): 0.0383 µM

CCN(CC)CCOC(=O)c1ccc(N)cc1 [Procaine, reference compound]
remaining at 1 h, 2 µM (Plasma stability assay): 0.02%
